Laboratory results taken from publication PMC8335715 (Medicinal Chemistry Research, 2021).

Molecular target: rat lens ALR2 (Rattus norvegicus, UniProt P07943)
Test: ALR2 enzyme inhibition assay
Assay type: biochemical
Details: ratio IC50 ALR1 / IC50 ALR2; called SF in text
In short: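 Rat lens enzyme (male Wistar) was partially purified: homogenised in cold water, spun at 10.000 g, fractionated with ammonium sulfate (40/50/75%). Substrate was D,L-glyceraldehyde in 0.067 M phosphate, pH 6.2, at 30 °C. Substrate started the reaction, and a substrate-free blank corrected NADPH oxidation. Test compound was in NaHCO3 or DMSO (1% final). IC50 came from least-squares fit of the linear semilog portion (25–75% inhibition), at least two experiments. The selectivity index was calculated against kidney-enzyme IC50.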

| Compound | Selectivity index (ALR1/ALR2) |
| --- | --- |
| COc1ccc2nc(/N=C3/NC(=O)C(=Cc4ccc(O)cc4)S3)sc2c1 [Compound 2, (Z)-5-(4-hydroxybenzylidene)-2-((6-methoxybenzo[d]thiazol-2-yl)imino)thiazolidin-4-one] | < 1 |
| COc1ccc(/C=C2\SC(=Nc3nc4ccc(OC)cc4s3)NC2=O)cc1 [Compound 3, (Z)-2-((6-methoxybenzo[d]thiazol-2-yl)imino)-5-(4-methoxybenzylidene)thiazolidin-4-one] | < 1 |
| COc1ccc2nc(/N=C3/NC(=O)C(=Cc4ccc(O)c(OC)c4)S3)sc2c1 [Compound 4, (Z)-5-(4-hydroxy-3-methoxybenzylidene)-2-((6-methoxybenzo[d]thiazol-2-yl)imino) thiazolidin-4-one] | < 1 |
